Source: ChEMBL document CHEMBL4002591 (J Med Chem, 2017)
Active and inactive are the calls of the source. The rule behind the calls is not given here.

Legend:
[1] = biological target: T1, Protein mono-ADP-ribosyltransferase PARP15 (Homo sapiens, UniProt Q460N3); assay: Inhibition of PARP15 (unknown origin)
T1 sequence (Q460N3 whole entry): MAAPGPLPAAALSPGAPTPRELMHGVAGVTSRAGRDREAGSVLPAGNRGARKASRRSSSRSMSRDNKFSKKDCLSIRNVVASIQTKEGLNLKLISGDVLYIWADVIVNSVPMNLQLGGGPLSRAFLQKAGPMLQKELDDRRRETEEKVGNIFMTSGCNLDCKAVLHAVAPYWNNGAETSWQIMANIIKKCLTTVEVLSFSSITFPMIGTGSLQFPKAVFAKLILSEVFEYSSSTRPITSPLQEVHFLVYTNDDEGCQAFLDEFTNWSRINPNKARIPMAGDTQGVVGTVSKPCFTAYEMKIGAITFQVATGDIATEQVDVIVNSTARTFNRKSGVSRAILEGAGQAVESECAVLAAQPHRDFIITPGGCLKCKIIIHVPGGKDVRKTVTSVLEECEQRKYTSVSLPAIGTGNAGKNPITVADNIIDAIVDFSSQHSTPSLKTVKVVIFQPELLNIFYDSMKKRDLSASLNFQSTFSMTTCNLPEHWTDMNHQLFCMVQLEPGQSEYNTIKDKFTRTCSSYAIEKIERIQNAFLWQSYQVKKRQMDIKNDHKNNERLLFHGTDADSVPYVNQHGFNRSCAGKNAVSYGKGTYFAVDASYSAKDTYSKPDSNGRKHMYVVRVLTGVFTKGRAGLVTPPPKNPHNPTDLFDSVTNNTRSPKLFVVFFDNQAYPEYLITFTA

[2] = Inhibition of tankyrase (unknown origin) expressed in TCF/LEF-HEK293 cells assessed as inhibition of Wnt/beta-catenin signaling pathway in Wnt3a conditioned medium measured after 20 hrs by luciferase reporter gene assay; type: cell-based; settings: Homo sapiens
[3] = biological target: T2, Protein mono-ADP-ribosyltransferase PARP10 (Homo sapiens, UniProt Q53GL7); assay: Inhibition of PARP10 (unknown origin)
T2 sequence (Q53GL7 whole entry): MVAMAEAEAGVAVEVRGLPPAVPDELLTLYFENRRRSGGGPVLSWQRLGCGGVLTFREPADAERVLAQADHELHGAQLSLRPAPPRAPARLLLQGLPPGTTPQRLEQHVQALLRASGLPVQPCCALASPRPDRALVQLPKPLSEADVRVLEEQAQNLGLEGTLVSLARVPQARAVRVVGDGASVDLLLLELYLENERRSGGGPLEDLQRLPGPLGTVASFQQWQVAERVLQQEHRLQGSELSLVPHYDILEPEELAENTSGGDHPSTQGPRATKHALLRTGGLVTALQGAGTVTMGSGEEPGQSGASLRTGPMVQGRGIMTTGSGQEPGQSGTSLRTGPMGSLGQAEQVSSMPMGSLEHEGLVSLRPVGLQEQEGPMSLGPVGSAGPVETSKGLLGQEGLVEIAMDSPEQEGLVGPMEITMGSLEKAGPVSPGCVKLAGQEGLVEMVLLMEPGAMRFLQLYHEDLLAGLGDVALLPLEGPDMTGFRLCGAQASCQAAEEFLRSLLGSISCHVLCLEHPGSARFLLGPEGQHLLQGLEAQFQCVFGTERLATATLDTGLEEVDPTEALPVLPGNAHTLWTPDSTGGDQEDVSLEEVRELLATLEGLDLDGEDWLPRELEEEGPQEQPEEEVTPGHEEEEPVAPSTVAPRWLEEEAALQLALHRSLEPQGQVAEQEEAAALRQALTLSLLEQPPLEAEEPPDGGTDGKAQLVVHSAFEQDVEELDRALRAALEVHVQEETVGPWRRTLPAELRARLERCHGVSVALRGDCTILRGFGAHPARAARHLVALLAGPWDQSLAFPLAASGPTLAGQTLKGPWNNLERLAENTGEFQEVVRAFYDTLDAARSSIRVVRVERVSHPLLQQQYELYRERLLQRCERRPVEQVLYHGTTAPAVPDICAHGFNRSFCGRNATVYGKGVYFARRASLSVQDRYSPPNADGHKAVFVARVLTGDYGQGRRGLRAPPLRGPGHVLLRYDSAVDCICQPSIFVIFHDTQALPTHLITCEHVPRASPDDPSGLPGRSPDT

[4] = tested on: HEK293; assay: Cytotoxicity against HEK293 cells by light microscopic analysis; type: cell-based; settings: human
Procedure, shortened: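 Viability of TCF/LEF reporter HEK293 cells was checked by light microscopy during the Wnt-signaling reporter assay.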

[5] = species: Mus musculus; assay: Inhibition of TNKS in mouse 3T3L1 cells assessed as upregulation of GLUT4 by measuring increase in insulin-stimulated glucose uptake at 100 nM using 2-deoxy-D-[2,6-3H]glucose as substrate pretreated for 1 hr followed by insulin stimulation for 30 mins and subsequent addition of substrate measured after 5 mins by scintillation counter; type: cell-based; design: scale not given: the % may be the effect or the level left
Procedure, shortened: (§1)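 3T3-L1 fibroblasts were grown in DMEM and differentiated to adipocytes with insulin, dexamethasone and isobutylmethylxanthine, then used 10-12 d later. Cells were serum-starved 2 h at 37°C and given compound for 1 h. After KRH washes (pH 7.4), cells were held 30 min with compound, with or without 100 nM insulin. 2-Deoxy-D-[2,6-³H]glucose was added for 5 min.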

[6] = biological target: T3, Protein mono-ADP-ribosyltransferase PARP3 (Homo sapiens, UniProt Q9Y6F1); assay: Inhibition of PARP3 (unknown origin)
T3 sequence (Q9Y6F1 whole entry): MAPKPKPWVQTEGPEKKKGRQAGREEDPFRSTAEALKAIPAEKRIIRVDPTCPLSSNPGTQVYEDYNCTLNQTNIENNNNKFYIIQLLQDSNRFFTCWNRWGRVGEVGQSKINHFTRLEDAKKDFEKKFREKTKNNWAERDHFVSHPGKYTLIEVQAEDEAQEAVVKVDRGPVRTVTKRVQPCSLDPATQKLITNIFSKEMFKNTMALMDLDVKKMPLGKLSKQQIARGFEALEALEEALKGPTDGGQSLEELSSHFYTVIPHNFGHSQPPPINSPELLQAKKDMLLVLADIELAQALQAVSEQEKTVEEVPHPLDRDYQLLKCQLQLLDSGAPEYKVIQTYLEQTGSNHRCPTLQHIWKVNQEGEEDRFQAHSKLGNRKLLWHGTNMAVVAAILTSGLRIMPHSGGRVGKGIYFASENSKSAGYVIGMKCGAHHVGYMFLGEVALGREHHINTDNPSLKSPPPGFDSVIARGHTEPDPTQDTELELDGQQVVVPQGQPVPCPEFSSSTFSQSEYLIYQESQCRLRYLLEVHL

[7] = tested on: DLD-1; assay: Anti-proliferative activity against human DLD1 cells assessed as inhibition of colony formation at 100 nM measured after 18 days under normal serum condition by trypan blue staining based light microscopic analysis; type: functional, cell-based
Procedure, shortened: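 DLD-1 colony-forming assay under normal serum: 1000 cells/well, with 1.0 µM or 100 nM compound, or a 1% DMSO (v/v) vehicle control. Colonies were counted, n = 3.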

[8] = tested on: 3T3-L1; assay: Effect on glucose uptake in mouse 3T3L1 cells at 1 uM using 2-deoxy-D-[2,6-3H]glucose as substrate pretreated for 1 hr followed substrate addition measured after 5 mins by scintillation counter; type: ADME, cell-based; settings: 3t3-l1, 5 min; procedure, shortened: as §1

| SMILES | IC50 [1] [µM] | IC50 ([2]; read-out: IC50) [µM] | IC50 ([2]; read-out: pIC50 (converted)) [µM] | IC50 [3] [µM] | Activity [4] | Activity [5] [%] | IC50 [6] [µM] | inhibition [7] | Activity [8] |
| --- | --- | --- | --- | --- | --- | --- | --- | --- | --- |
| Cc1cccc2c(=O)[nH]c(CCC(=O)Nc3ccc(C(=O)Nc4cccc5cccnc45)cc3)nc12 | > 100 | 0.037 | 0.0372 | > 100 | Non-Toxic | 20 | 45 | Active | Non-Toxic |
| O=C(CCc1nc2ccccc2c(=O)[nH]1)Nc1ccc(C(=O)Nc2cccc3cccnc23)cc1 | > 100 | 0.029 | 0.0288 | > 100 | Non-Toxic | 40 | 40 | Active | Non-Toxic |
